Test [1] deals with Dual specificity protein kinase CLK3 (Homo sapiens) (UniProt P49761). The test is described as follows: Inhibition of human recombinant CLK3 at 15 nM in presence of ATP by radiometric assay relative to control.
Test [2] addresses T1, Serine/threonine-protein kinase BRSK2 (Homo sapiens) (UniProt Q8IWQ3).
T1 sequence (whole entry): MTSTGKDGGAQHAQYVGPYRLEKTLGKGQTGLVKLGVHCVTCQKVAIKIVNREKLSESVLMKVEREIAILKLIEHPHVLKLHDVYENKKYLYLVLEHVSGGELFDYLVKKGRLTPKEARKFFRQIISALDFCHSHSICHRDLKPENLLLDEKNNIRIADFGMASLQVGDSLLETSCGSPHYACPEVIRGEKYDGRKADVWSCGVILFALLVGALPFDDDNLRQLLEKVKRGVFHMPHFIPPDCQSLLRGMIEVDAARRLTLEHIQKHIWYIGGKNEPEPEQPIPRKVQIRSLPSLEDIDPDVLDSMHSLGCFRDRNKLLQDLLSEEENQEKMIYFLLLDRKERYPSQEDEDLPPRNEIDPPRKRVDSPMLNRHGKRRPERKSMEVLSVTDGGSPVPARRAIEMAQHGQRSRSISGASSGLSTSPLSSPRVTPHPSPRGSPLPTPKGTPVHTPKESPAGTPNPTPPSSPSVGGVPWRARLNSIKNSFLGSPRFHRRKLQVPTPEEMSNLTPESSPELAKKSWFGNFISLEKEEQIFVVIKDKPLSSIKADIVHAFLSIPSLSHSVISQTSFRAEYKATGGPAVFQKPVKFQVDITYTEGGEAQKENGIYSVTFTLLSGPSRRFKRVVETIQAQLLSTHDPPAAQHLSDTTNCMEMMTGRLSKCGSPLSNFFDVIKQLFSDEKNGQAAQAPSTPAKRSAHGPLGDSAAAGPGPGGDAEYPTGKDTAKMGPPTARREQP
The test can be described thus: Inhibition of human recombinant BRSK2 at 15 nM in presence of ATP by radiometric assay relative to control. Summed up: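 Recombinant human kinase panel (327 kinases) run as radiometric activity assays, each kinase in duplicate at one compound concentration. Activity remaining expressed relative to vehicle control; percent inhibition taken as 100% minus % activity remaining.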

For the next test, the species on record is Homo sapiens. The test can be described thus: Inhibition of human recombinant p70S6K at 15 nM in presence of ATP by radiometric assay relative to control.
Test [3] addresses Tyrosine-protein kinase CSK (Homo sapiens) (UniProt P41240). The test can be described thus: Inhibition of human recombinant CSK at 15 nM related to control ULK1.
The target of test [4] is Vascular endothelial growth factor receptor 2 (Homo sapiens) (UniProt P35968). The test is described as follows: Inhibition of human recombinant KDR at 15 nM related to control ULK1.
For test [5], the target named is Mitogen-activated protein kinase kinase kinase kinase 1 (Homo sapiens) (UniProt Q92918). The test can be described thus: Inhibition of human recombinant HPK1 at 15 nM related to control ULK1.
For test [6], the target named is Protein kinase C iota type (Homo sapiens) (UniProt P41743). The test is described as follows: Inhibition of human recombinant PKCi at 500 nM in presence of ATP by radiometric assay relative to control.
The target in test [7] is T2, Homeodomain-interacting protein kinase 4 (Homo sapiens) (UniProt Q8NE63).
T2 sequence (whole entry): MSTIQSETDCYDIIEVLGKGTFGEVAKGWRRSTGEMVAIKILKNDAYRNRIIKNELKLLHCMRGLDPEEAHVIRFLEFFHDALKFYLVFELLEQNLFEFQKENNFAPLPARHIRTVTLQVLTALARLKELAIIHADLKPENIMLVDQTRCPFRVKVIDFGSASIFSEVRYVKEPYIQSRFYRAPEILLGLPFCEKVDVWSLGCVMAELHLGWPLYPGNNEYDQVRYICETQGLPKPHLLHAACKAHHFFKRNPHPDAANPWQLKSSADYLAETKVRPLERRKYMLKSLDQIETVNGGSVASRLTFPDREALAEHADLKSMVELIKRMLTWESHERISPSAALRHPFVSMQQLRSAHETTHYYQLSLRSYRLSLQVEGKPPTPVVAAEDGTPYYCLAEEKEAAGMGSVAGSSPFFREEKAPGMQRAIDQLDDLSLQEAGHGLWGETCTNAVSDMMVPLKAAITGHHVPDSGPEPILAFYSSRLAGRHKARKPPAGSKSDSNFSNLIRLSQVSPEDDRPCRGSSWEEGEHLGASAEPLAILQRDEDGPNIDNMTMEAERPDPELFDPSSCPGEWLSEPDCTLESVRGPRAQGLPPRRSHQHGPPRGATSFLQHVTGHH
The test is described as follows: Inhibition of human recombinant HIPK4 at 500 nM related to control ULK1.

Test [8] concerns the target T3, Inhibitor of nuclear factor kappa-B kinase subunit alpha (Homo sapiens) (UniProt O15111).
T3 sequence (whole entry): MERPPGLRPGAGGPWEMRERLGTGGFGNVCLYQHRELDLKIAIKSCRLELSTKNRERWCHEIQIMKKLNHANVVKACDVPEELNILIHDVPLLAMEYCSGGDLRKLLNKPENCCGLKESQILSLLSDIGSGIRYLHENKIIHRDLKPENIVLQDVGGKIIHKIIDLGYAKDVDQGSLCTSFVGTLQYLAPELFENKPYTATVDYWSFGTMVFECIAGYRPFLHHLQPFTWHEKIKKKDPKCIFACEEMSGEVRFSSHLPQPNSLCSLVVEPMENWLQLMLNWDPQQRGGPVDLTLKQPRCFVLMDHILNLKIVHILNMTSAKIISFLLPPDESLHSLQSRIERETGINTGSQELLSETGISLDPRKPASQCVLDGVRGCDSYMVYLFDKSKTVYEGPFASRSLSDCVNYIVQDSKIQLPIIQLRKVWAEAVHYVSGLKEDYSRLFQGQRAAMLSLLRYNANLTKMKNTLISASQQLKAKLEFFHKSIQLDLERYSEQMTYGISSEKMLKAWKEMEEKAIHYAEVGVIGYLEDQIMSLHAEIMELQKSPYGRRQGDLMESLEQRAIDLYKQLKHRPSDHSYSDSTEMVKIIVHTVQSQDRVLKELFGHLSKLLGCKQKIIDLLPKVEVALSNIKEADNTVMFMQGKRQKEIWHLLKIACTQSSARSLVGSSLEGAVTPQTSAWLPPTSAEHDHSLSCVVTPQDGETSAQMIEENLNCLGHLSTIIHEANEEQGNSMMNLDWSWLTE
The test can be described thus: Inhibition of human recombinant IKKa at 500 nM related to control ULK1.

Drawing on ChEMBL document CHEMBL5653631, “A Potent and Selective ULK1 Inhibitor Suppresses Autophagy and Sensitizes Cancer Cells to Nutrient Stress” (iScience, 2018), this text covers inhibition and fold change (FC) for 2 compounds.

Vascular endothelial growth factor receptor 2 (Homo sapiens), sequence (P35968 whole entry): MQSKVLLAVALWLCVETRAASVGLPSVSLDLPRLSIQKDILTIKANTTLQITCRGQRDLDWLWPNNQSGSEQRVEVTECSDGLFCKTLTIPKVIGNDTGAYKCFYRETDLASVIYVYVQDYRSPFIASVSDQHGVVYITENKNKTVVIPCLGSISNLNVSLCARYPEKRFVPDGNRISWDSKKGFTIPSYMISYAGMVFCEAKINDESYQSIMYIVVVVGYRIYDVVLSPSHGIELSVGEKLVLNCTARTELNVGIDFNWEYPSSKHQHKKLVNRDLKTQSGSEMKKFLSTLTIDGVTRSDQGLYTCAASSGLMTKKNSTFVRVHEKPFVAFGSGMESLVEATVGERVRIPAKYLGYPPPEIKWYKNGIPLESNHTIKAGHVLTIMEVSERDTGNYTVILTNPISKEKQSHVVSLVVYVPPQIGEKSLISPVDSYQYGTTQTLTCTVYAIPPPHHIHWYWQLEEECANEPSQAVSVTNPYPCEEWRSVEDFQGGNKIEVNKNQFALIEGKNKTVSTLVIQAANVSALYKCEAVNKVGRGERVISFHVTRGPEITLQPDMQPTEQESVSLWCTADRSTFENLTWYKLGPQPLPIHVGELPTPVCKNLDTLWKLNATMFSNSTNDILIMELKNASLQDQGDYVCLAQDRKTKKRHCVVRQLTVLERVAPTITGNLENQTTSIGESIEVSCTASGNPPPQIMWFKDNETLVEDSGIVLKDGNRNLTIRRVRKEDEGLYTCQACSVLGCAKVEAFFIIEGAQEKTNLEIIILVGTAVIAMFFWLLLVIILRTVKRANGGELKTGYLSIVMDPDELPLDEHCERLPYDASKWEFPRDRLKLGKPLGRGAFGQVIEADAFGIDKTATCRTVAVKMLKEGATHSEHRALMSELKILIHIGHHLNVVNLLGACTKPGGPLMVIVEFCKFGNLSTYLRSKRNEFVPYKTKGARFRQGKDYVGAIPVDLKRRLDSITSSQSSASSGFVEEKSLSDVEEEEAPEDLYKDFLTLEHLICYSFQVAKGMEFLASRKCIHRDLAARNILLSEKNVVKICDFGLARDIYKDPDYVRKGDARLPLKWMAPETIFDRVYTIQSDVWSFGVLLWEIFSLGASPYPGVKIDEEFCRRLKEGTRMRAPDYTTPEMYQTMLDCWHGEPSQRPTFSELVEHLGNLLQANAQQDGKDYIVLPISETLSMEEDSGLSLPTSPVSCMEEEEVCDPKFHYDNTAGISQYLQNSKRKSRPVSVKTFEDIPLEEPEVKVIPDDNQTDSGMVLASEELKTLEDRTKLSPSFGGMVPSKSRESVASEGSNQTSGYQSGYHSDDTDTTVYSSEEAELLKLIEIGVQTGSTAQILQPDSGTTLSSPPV
Protein kinase C iota type (Homo sapiens), sequence (P41743 whole entry, looked up): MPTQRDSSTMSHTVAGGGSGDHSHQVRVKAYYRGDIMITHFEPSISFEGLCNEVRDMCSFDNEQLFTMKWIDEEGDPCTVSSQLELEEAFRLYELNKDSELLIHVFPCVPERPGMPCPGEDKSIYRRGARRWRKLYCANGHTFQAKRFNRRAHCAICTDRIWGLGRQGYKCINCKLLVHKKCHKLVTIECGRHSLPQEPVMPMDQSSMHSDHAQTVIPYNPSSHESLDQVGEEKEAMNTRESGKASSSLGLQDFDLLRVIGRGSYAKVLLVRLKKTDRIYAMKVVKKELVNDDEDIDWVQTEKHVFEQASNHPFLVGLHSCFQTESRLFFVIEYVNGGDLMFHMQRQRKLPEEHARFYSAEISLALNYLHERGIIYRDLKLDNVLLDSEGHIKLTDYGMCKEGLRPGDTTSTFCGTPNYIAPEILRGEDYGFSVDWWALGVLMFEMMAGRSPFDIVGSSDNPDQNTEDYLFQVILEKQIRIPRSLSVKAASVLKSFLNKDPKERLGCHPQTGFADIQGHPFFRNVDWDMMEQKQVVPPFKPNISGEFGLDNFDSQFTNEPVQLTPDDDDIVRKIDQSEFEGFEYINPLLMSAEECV
Mitogen-activated protein kinase kinase kinase kinase 1 (Homo sapiens), sequence (Q92918 whole entry, looked up): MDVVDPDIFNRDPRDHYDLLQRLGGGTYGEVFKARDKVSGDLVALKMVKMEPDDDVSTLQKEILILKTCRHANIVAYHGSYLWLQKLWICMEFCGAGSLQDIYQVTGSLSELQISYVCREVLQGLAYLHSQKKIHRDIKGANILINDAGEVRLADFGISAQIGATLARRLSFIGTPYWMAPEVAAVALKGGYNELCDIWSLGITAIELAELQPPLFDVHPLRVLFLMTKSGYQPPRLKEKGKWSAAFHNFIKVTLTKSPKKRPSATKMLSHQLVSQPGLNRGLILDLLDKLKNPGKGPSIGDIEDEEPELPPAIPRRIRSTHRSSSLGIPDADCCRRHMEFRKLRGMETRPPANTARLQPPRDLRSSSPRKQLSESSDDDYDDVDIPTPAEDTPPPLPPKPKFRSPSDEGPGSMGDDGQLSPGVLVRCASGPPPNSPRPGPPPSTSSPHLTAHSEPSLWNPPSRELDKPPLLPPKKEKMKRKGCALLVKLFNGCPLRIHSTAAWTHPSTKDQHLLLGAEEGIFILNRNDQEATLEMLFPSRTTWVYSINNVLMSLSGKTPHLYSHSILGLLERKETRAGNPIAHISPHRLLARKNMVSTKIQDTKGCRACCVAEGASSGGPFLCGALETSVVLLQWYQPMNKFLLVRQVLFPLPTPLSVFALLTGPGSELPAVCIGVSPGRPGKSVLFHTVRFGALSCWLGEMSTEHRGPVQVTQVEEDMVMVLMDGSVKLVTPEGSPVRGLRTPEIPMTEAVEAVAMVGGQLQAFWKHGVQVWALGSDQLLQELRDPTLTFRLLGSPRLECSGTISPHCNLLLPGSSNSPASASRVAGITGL
Dual specificity protein kinase CLK3 (Homo sapiens), sequence (P49761 whole entry, looked up): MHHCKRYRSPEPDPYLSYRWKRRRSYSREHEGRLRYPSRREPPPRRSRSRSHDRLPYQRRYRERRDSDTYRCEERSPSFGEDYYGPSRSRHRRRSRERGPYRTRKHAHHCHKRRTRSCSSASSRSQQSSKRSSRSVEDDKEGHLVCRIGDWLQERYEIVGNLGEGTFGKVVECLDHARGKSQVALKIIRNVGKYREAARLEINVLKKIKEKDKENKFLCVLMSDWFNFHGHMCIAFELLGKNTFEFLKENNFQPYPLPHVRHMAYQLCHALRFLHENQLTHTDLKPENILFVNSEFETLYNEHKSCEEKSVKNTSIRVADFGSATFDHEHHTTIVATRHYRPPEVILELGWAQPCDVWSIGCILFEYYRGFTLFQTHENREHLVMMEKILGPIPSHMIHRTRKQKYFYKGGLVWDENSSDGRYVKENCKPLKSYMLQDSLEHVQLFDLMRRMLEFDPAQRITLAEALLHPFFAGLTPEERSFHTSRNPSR
Tyrosine-protein kinase CSK (Homo sapiens), sequence (P41240 2-450 limits assumed): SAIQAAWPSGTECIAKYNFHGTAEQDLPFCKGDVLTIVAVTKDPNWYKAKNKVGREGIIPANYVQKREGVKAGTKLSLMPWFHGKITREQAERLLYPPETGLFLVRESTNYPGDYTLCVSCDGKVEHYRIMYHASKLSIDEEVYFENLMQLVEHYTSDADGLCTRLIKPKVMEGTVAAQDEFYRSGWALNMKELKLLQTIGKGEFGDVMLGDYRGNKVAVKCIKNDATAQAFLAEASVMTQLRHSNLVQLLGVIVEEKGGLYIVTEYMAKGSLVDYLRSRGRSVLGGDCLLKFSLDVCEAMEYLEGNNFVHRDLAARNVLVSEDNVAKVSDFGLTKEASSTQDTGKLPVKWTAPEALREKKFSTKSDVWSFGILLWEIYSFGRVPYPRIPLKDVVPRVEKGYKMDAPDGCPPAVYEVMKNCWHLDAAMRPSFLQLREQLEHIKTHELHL

By inhibition is commonly meant how much of the control response was suppressed. Turning to `CC(C)[C@H](NC(=O)c1cc(-c2cnn3cc(-c4ccc(OCCN5CCCCC5)cc4)cnc23)cs1)C(F)(F)F`, the results for the inhibition (in test [1]; in test [2]; in the test filed under Homo sapiens) were 1%, 25% and 17%, respectively. The fold change (FC) in test [3] amounted to 0.14; in [4], 0.23; in test [5] it was 0.

Take `CNC(=O)c1ccccc1Oc1nc(Nc2cc(OC)c(OC)c(OC)c2)ncc1Br`: the inhibition in test [6] was 0%. Also, the fold change (FC) was 0.12 in test [7] and 0.03 in [8].
